# Diaphorase inh = inhibits diaphorase or chemically oxidizes, flagging diaphorase assay artifacts; diaphorase resazurin-to-resorufin fluorescence, NADH, 16 min; bacterial (C. kluyveri) enzyme, not human; inhibition, % at 20 µM; 190,000 tested, 0.69% active; AID 1217;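 active means primary screen inhibition at 20 µM above a set limit, cut at about 50% in these data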;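 further: plate controls were DMSO with full reaction for no effect and wells lacking NADH for full effect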
#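 Assay system – diaphorase enzyme from Clostridium kluyveri · Amount – diaphorase 0.14 U/mL (working solution) · Times – reaction incubation of 16 min at room temperature · Controls – No-NADH positive control and DMSO neutral control · Signal – resorufin fluorescence 544/590 nm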
# L major viab = Leishmania major promastigote growth inhibition | inhibition, % at 10 µM | 200,000 tested, 9% active | Leishmania major promastigotes, resazurin fluorescence viability | AID 1063; in the data active means inhibition above about 50%;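 further: promastigotes grown with compound for 44 hours at 28 °C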
# WT yeast gro inh = growth inhibition of WT yeast, mitochondrial fusion screen; mitochondrial fusion phenotypic screen, WT strain; inhibition, % at 10 µM; 190,000 tested, 2.1% active; in the data active means inhibition above about 58%; tested in S. cerevisiae
# ROMK primary = modulators of human ROMK potassium channel. P48048. Tet-inducible ROMK, thallium flux fluorescence; actives lie on both sides. B-score at 10 µM. 130,000 tested, 2% active. AID 1918;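 active means signal ratio slope over the read window, or its plate-corrected B-score, at least 3 SD from the plate mean, either direction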;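 further: B-score of the F/F0 ratio slope over 7 to 12 s after thallium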
# Target sequence (P48048 whole entry, looked up): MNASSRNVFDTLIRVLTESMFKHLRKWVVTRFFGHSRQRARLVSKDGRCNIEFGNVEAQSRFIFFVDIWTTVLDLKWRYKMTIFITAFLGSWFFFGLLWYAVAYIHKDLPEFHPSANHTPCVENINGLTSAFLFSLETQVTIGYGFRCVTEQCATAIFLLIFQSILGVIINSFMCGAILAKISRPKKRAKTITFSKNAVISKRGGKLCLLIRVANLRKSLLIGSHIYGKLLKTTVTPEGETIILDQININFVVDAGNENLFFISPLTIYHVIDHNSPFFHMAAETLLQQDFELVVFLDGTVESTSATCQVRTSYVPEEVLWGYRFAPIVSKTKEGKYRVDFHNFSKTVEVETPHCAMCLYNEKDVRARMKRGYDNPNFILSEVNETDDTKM
# Diaphorase act = activates diaphorase or chemically reduces, flagging diaphorase assay artifacts. Diaphorase/resazurin coupled assay, resorufin fluorescence, 16 min; active compounds read high; 1 = vehicle wells, 0 = NADH-free wells. activation factor at 20 µM. 190,000 tested, 0.005% active. AID 1229;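 active means diaphorase activity raised at least twofold by the compound at 20 µM; inactive means activation factor below 2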
#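 Material: purified diaphorase enzyme from Clostridium kluyveri; Also added: 0.114 mM NADH and 0.1 mM resazurin, final amounts; Doses: single compound dose of 20 µM, 1% DMSO final; Times: 16 min enzyme reaction, ambient temperature; Detection: resorufin fluorescence, excitation 544 nm, emission 590 nm; Measure: increased resorufin signal from activators or reducing compounds.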
# Cl transport mod = KCC2 (human) Cl- transport modulation; Q9H2X9; KCC2 cells, thallium flux FluoZin-2 fluorescence; B-score of Tl+ flux slope (higher = more flux/activation; lower = inhibition) at 10 µM; 190,000 tested, 2.2% active;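 active means thallium flux slope and its plate-corrected score both differing from the plate sample mean at a set confidence after two filtering rounds, in either direction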;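 further: slope of fluorescence scaled to starting intensity during 10 to 20 s after thallium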
# KCC2 secondary = confirmation of human KCC2 transport modulators; normalised thallium flux (F/F0 slope) at 10 µM; 3,700 tested, 15% active; shares compounds with Cl transport mod; HEK293-KCC2, thallium flux, FluoZin2 fluorescence; active compounds read high;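 active means thallium flux slope above the same plate's solvent-only control mean plus 3 SD; inconclusive means the two replicate wells disagree; inactive means no significant difference from solvent-only control wells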
# KCC2 bumet counter = bumetanide-insensitive thallium flux in KCC2 cells with ouabain, counter-screen; shares compounds with Cl transport mod; HEK293-KCC2 + bumetanide/ouabain, thallium flux FluoZin2; active compounds read high; normalized thallium flux at 10 µM; 3,700 tested, 49% active; AID 1714;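 active means thallium entry rate above the same plate's blocked-transporter control wells by more than 3 SD; inconclusive means the two repeat wells disagree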;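 further: raw slope of fluorescence over initial fluorescence between 10 and 20 s after thallium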
# KCC2 sec2 = confirmation of human KCC2 transport modulators; HEK293-KCC2, thallium flux FluoZin2 fluorescence; actives lie on both sides; F/F0 rise rate, 10–20 s post-thallium; shares compounds with Cl transport mod; normalized thallium flux at 10 µM; AID 1715; 3,700 tested, 23% active;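 active means thallium flux slope more than 3 SD above or below the plate's solvent-only control mean, mostly below; inconclusive means the two repeat wells disagreed; inactive means no significant shift from solvent-only controls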;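 further: raw slope with 0.1% DMSO as baseline and bumetanide as block control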
# HEK counter1 = parental HEK flux effect, counter-screen. shares compounds with Cl transport mod. HEK293 parental cells, thallium flux FluoZin2, ouabain; baseline-ratio fluorescence slope, 10–20 s after thallium. thallium flux rate (normalised fluorescence) at 10 µM. 3,700 tested, 46% active. AID 1716;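 active means thallium flux rate significantly above the same plate's solvent-only control wells, beyond their mean plus 3 SD; inconclusive means the two replicate wells gave conflicting results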
# KCC2 retest ouab = KCC2 (human) modulation, ouabain retest | shares compounds with Cl transport mod | HEK293-KCC2, thallium flux FluoZin2 fluorescence; bidirectional: low = inhibitor, high = activator | raw Tl+ flux slope (below DMSO = inhibition, above = activation) at 10 µM | 3,700 tested, 48% active;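 active means thallium flux slope beyond 3 SD from same-plate DMSO control mean in most replicates, usually higher, sometimes lower; inconclusive means repeat tests gave conflicting results; inactive means no significant difference from controls in most replicates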;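 further: slope of initial-normalized fluorescence between seconds 10 and 20 after thallium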
# HEK counter2 = acts in parental HEK cells, second KCC2 counter-screen; shares compounds with Cl transport mod; HEK293 parental, thallium flux FluoZin-2 fluorescence slope; thallium flux slope at 10 µM; 3,700 tested, 33% active; AID 1718;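 active means thallium flux slope above the same plate's solvent-control mean plus 3 SD in both duplicate wells; inconclusive means duplicate wells that disagreed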;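 further: run without ouabain in cells lacking the KCC2 cotransporter; slope of fluorescence scaled to its starting value between 10 and 20 s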
# Active calls of the source: *; ? = inconclusive; / = not tested or not shown. Rows were chosen to be rich in hits. Some 12% of all compounds tested hit in one or more screens of this group.
SMILES,Diaphorase inh,L major viab,WT yeast gro inh,ROMK primary,Diaphorase act,Cl transport mod,KCC2 secondary,KCC2 bumet counter,KCC2 sec2,HEK counter1,KCC2 retest ouab,HEK counter2
COc1ccc(NC(=S)NC(=O)c2ccc(Br)o2)cc1,-2,-1,7,/,1,100*,0.057*,0.14*,0.061*,0.12*,0.11*,0.053*
Cc1ccc(C2=NNC(c3cccc(F)c3)S2)cc1 (stereo not given),4,1,6,0.99,1,10*,0.0062,?,0.03,0.0085,0.02,?
Fc1ccccc1COc1ccc(Br)cc1CNCc1ccncc1,-5,100*,-17,-2.2,1.1,-3.3*,?,0.0057,0.034,0.0068,0.014*,0.01
COc1ccc(S(=O)(=O)NCCN2CCOCC2)c2ccccc12,10,6,4,-0.32,0.9,/,0.0095,0.0064,0.031,0.007,0.023,0.0097
CCC1CCCCN1C(=O)CSc1nnc(-c2c[nH]c3ccccc23)o1 (stereo not given),20,25,-4,1.7,0.8,-3.3*,0.008,0.0067,0.03,0.0074,0.022*,?
O=C(CSc1nnc(COc2ccccc2)o1)c1ccccc1,14,-1,-7,-1.1,0.9,/,/,/,/,/,/,/
O=C(NC(=S)Nc1cccc(F)c1)c1cccc([N+](=O)[O-])c1,/,/,/,/,/,151*,0.031*,0.15*,?,0.071*,0.085*,0.019*
Cc1ccc(Cn2c(SC(C)C(N)=O)nc3ccccc3c2=O)cc1 (stereo not given),12,-2,-5,-0.0046,0.9,8.6*,0.0061,0.022*,0.036,0.015*,0.03*,0.018*
COc1ccc(C(=O)NC(=S)NNC(=O)c2ccc3ccccc3n2)cc1,/,/,/,/,/,57*,?,0.072*,?,0.067*,0.063*,0.042*
CCOC(=O)C1CCN(CC(=O)Nc2cc(S(=O)(=O)N3CCOCC3)ccc2C)CC1,11,3,5,1.1,0.9,-0.12,/,/,/,/,/,/
COc1ccc(OCC(O)CNC(=O)Nc2cc(F)ccc2C)cc1 (stereo not given),/,/,/,/,/,-0.057,/,/,/,/,/,/
CCOc1ccc(CN(CCC#N)C(=S)NC(=O)c2ccccc2)cc1,7,20,44,1.8,0.9,30*,0.046*,0.12*,0.044*,0.073*,0.093*,0.03*
COc1ccc(C(=O)Nn2cnnc2)cc1OC,/,/,/,-0.044,/,0.057,/,/,/,/,/,/
O=S(=O)(NCC(c1cccnc1)N1CCOCC1)c1ccccc1 (stereo not given),15,-2,14,/,0.9,0.7,/,/,/,/,/,/
CCN(CC(=O)NC(C)C)C(=O)[C@@H](NC(=O)c1ccco1)C(C)C,4,-9,3,-0.3,1,2.2,/,/,/,/,/,/
Nc1c(C(=O)c2ccccc2)sc2snc(SCC(=O)c3ccccc3)c12,28,8,44,/,0.7,/,0.0084,0.0066,0.03,0.0072,0.019,0.01
Cc1cc(C(=O)Nc2nc3c(s2)CCCC3)no1,0,0,21,/,1,4.4*,0.011,0.015*,0.034,0.0091*,0.024,?
CCOC(=O)N1CCN(C(=O)CSc2nnc(COc3ccc(Cl)cc3)o2)CC1,9,-7,-5,/,0.9,-0.24,/,/,/,/,/,/
O=C(NNS(=O)(=O)c1ccc(C(=O)NC2CCCC2)cc1)c1ccncc1,-3,5,-2,0.39,1,0.53,/,/,/,/,/,/
CN(C)S(=O)(=O)c1ccc(C(=O)OCC(=O)c2ccc(OC(F)F)cc2OC(F)F)cc1,20,7,7,/,0.8,0.41,/,/,/,/,/,/
C/C(=N\NC(=S)NC(C)C)c1ccccc1,/,/,/,/,/,5.8*,?,0.02*,0.028,0.0095*,0.046*,?
CCOC(=O)Cc1csc(NC(=S)NC(=O)CC(C)C)n1,14,54*,22,-0.14,0.9,8.8*,?,0.04*,0.03,0.014*,0.036*,0.011*
N#CCCN(Cc1ccccc1)C(=S)NC(=O)c1ccccc1,23,6,26,/,0.8,/,/,/,/,/,/,/
OCCNCCSc1ccc(Cl)cc1,21,0,3,/,0.8,-0.1,/,/,/,/,/,/
Cc1cccc(N/C(=N\S(=O)(=O)c2ccccc2)C(F)(F)F)c1,5,-5,5,/,1,/,0.0053,?,0.029,0.01*,0.02,0.011
SMILES,Diaphorase inh,L major viab,WT yeast gro inh,ROMK primary,Diaphorase act,Cl transport mod,KCC2 secondary,KCC2 bumet counter,KCC2 sec2,HEK counter1,KCC2 retest ouab,HEK counter2
O=C(CCn1c(=S)oc2ccccc21)NC1CCCCCC1,/,/,/,/,/,-0.32,/,/,/,/,/,/
CC(=O)Nc1cc(C(=O)N2CCCC2)ccc1Sc1ccc(C)cc1,5,21,-6,/,0.9,-1.8,/,/,/,/,/,/
CCOC(=O)c1cc2c(ccn2-c2ccc(F)cc2)n1CC(=O)N(CC)CC,26,7,-9,-0.91,0.7,-5.5*,0.015,0.0036,0.023*,?,0.012*,0.009
CCC(C)(C)n1nnnc1C(c1ccc2ncccc2c1)N1CCN(c2nc3ccccc3s2)CC1 (stereo not given),35,18,47,/,0.7,/,0.0085,0.0062,0.031,0.007,0.016*,0.011
Cc1ccc(C(=O)COc2nc(C)nc3ccccc23)cc1,9,-7,-3,0.77,0.9,-0.67,/,/,/,/,/,/
CCOC(=O)COn1c(-c2cccc(Cl)c2)nc2ccc([N+](=O)[O-])cc21,19,6,50,/,0.8,0.054,/,/,/,/,/,/
Cc1cc(C)c2nc(SCC#N)cc(C)c2c1,24,-10,31,/,0.8,1.1,/,/,/,/,/,/
COc1ccc(CN=C2NN=C(c3ccc(Cl)cc3)CS2)cc1,12,13,24,-0.067,0.9,-0.35,/,/,/,/,/,/
